Compound activity (PubChem)
This is a sample that favours compounds with a hit; in the whole collection about 2.1% have one here.
L929 necroptosis = L929 zVAD cell death inhibition | L929 zVAD necroptosis rescue, ATP luminescence, 24 h; with zVAD 60 µM | viability rescue, % at 10 µM | 220,000 compounds, 0.38% hits;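 active = activation, scaled between plate controls, above about 75%, limit read from the data; inactive = activation under that limit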;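 note: 0% = zVAD with DMSO and 100% = DMSO alone without zVAD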
STAT1 blocker = reduces IFN-gamma driven STAT1 reporter signal; NIH 3T3 STAT1-luciferase reporter, luminescence; inhibition, % at 5.5 µM; 200,000 compounds, 0.35% hits; AID 920;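 active = inhibition above a set limit, the mean inhibition across all tested compounds plus 3 SD, cut at about 34% in these data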;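 note: 0% = IFN-gamma with DMSO and 100% = IFN-gamma with 300 µM nifuroxazide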
TNF necrop inh = blocks TNF-alpha induced death of Jurkat FADD-/- cells. Jurkat FADD-/- TNF necroptosis rescue, ATP luminescence, 24 h; 0 = TNF only, 100 = no-TNF cells. activation (protection from cell death), % at 10 µM. 220,000 compounds, 0.068% hits. AID 463075;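 active = activation, meaning protection from cell death, of at least 50% relative to plate controls; inactive = activation below 50%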;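 note: necroptosis triggered by 40 ng/mL TNF-alpha added together with compound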
STAT3 act-1 = increases IL-6 driven STAT3 reporter signal. U3A cells, IL-6 STAT3-luciferase reporter, luminescence; 100% = signal with IL-6 EC80 alone. activation (% of control), % at 5.6 µM. 190,000 compounds, 0.91% hits;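 active = activation above the screen-wide mean of compound activation plus 3 SD, cut at about 130% in these data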;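 note: 0% = background luminescence of wells with medium and substrate only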
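Material: human STAT1-deficient U3A cells with stable STAT3-luciferase reporter / Probe or stimulus: IL-6 stimulus at 33 ng/mL final / Schedule: 1 h compound pre-exposure, 6 h IL-6 stimulation, 37 °C / Technique: luminescence / Read-out basis: percent of IL-6-only median luminescence / Control set: IL-6-only high control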
STAT3 blocker = inhibitors of IL-6 induced STAT3 signaling; U3A cells, IL-6 STAT3-luciferase reporter, luminescence; host cell line lacks STAT1; AID 862; inhibition, % at 5.5 µM; 190,000 compounds, 0.89% hits;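 active = inhibition above the mean inhibition across all screened compounds plus 3 SD, cut at about 44% in these data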;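 note: 0% = DMSO only wells and 100% = 100 µM nifuroxazide control wells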
STAT3 act-2 = STAT3 activation, confirmation assay; shares compounds with STAT3 act-1; U3A STAT3-luciferase reporter, IL-6 potentiation, luminescence; U3A cells lack STAT1; 100 means same as IL-6 alone; potentiation (% of control), % at 5.7 µM; 1,200 compounds, 64% hits;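 active = percent activation of the STAT3 luciferase reporter above a set limit taken from the earlier primary screen, cut at about 130% in these data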;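 note: 0% = background signal of medium plus substrate and 100% = median of IL-6 with DMSO wells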
NFkB act STAT3ct = counter-screen for STAT3 activators: NF-kappaB activation | shares compounds with STAT3 act-1 | human cells, NF-kappaB reporter activation | activation (% of control), % at 5.7 µM | 1,200 compounds, 11% hits | AID 1309; in the data active = activation above about 120%;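 note: reporter induced by TNF-alpha stimulation; 100% = median of stimulated DMSO wells and 0% = no signal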
STAT1 act STAT3c = activates STAT1, counter-screen to STAT3 activators. shares compounds with STAT3 act-1. NIH 3T3 STAT1-luciferase reporter, IFN-gamma, luminescence. activation (% of control), % at 5.7 µM. 1,200 compounds, 13% hits;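 active = activation above the solvent-only control well mean plus 3 SD, set per screening run, cut at about 120% in these data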;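 note: 100% = IFN-gamma with DMSO median signal so 100% means no change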
Starred values were filed as active, the others as inactive; . = no result shown.

SMILES | L929 necroptosis | STAT1 blocker | TNF necrop inh | STAT3 act-1 | STAT3 blocker | STAT3 act-2 | NFkB act STAT3ct | STAT1 act STAT3c
CC(C)SCc1cc(N2CCCC2)nc(-c2ccccc2)n1 | 3.8 | -5.9 | -0.3 | 101.0 | 0.1 | . | . | .
O=C(/C=C/c1ccccc1)C1=C(O)C(=O)N(CCO)C1c1ccccc1[N+](=O)[O-] (centres undefined) | 3.5 | -0.6 | -0.1 | 143.7* | -46.7 | 152.0* | 104.0 | 82.3
O=C(Nc1ccccc1N1CCCC1)c1cc2ccccc2o1 | 0.5 | -24.6 | -1.3 | 151.8* | -59.9 | 139.7* | 123.7* | 134.3*
N#CC(C#N)=C1C=CC=CN1/C(=C\c1ccco1)C(=O)c1ccccc1 | 0.4 | -18.3 | 7.4 | 103.0 | -3.4 | . | . | .
COc1cc(OC)c(-c2nc3ccccc3s2)cc1OC | 60.6 | -8.7 | -0.3 | 148.5* | -50.7 | 153.7* | 103.8 | 114.0
Cc1[nH]n(-c2ccccc2)c(=O)c1/C=N/N1C(=O)c2cccc3cccc(c23)C1=O | 1.1 | -10.1 | 0.0 | 100.5 | 0.0 | . | . | .
Cc1ccc(C(=O)Nc2ccc3cn[nH]c3c2)cc1S(=O)(=O)N1CCCCC1 | 0.0 | -19.7 | -2.1 | 143.2* | -41.4 | 139.5* | 115.7 | 141.7*
CCOc1ccccc1NC(=O)c1nc(-c2ccccc2)oc1C | 5.7 | -10.1 | 0.1 | 141.5* | -35.2 | 122.8 | 104.2 | 104.5
CCc1cc2c(SCC(=O)c3ccc(C)cc3)ncnc2s1 | 1.9 | 7.5 | 0.5 | 88.6 | 14.8 | . | . | .
Cn1c(Sc2ccc(Cl)cc2)c(C=O)c2ccccc21 | 0.4 | 13.8 | -10.6 | 169.9* | -78.3 | 140.0* | 74.7 | 81.2
CCN(CC)CCCNC(=O)c1cc2c(-c3ccc(Cl)cc3)nn(C)c2s1 | 54.2 | 11.2 | -2.8 | 160.5* | -61.3 | 156.2* | 109.3 | 97.4
O=C(NC(=S)Nc1ccccc1N1CCCC1)c1cccc(F)c1 | 2.1 | 6.1 | 0.3 | 151.9* | -57.3 | 154.2* | 105.0 | 89.0
CCOc1ccc(C(=O)OCn2nnc3ccccc3c2=O)cc1OC | 1.9 | -3.3 | -0.9 | 114.5 | -10.3 | . | . | .
CCOn1c(=O)c(-c2cc3ccccc3o2)[n+]([O-])c2ccccc21 | 0.2 | -25.1 | -0.2 | 154.3* | -56.4 | 179.1* | 128.2* | 157.6*
O=c1oc2ccccc2cc1-c1nc(-c2cccs2)cs1 | 0.6 | -20.2 | -9.6 | 158.7* | -70.1 | 116.9 | 116.2 | 116.1
C=CCn1c(Cc2ccc(OC)cc2)nnc1SCC(=O)c1cccc([N+](=O)[O-])c1 | -0.3 | 11.6 | -2.3 | 91.2 | 15.7 | . | . | .
Cc1ccc(C)c(N=Nc2nc3ccccc3n2C)c1 | 0.0 | -28.3 | -12.1 | 175.5* | -74.0 | 223.1* | 153.8* | 237.1*
CC12CC3(C)CC(C)(C1)CC(C(=O)NC(=S)N1CCCC1)(C2)C3 | 2.5 | 2.3 | -0.4 | 103.6 | 8.0 | . | . | .
CCC(C)n1c(SCC(=O)Nc2cc(C)on2)nc2ccccc2c1=O (centres undefined) | -0.3 | 14.1 | -7.8 | 108.6 | -7.8 | . | . | .
CCOc1ccccc1CN1CCN(Cc2cc3ccccc3[nH]2)CC1CCO (centres undefined) | 0.6 | 19.6 | 1.1 | 136.1* | -36.0 | 150.2* | 98.3 | 93.7
COc1ccc(-c2cn3cc(C)ccc3n2)cc1OC | -0.2 | -36.3 | -5.1 | 84.1 | 21.8 | . | . | .
COc1ccc(C(=O)Nc2ccccc2C(=O)NC(Cc2c[nH]c3ccccc23)C(=O)O)cc1 (centres undefined) | 7.1 | 7.6 | 1.3 | 137.7* | -44.1 | 122.6 | 100.2 | 93.8
CC(C)(C)c1nnc2sc(SC/C(O)=C(\C#N)c3nc4ccccc4[nH]3)nn2c1=O | 0.3 | 0.0 | -1.9 | 104.7 | -0.2 | . | . | .
CCOC(=O)CC(C#N)c1cn(C)c2ccccc12 (centres undefined) | -0.1 | 9.1 | 0.7 | 145.2* | -49.3 | 130.3 | 104.1 | 95.5
